Laboratory results from ChEMBL document CHEMBL3576847, “Discovery of 1-(3,3-dimethylbutyl)-3-(2-fluoro-4-methyl-5-(7-methyl-2-(methylamino)pyrido[2,3-d]pyrimidin-6-yl)phenyl)urea (LY3009120) as a pan-RAF inhibitor with minimal paradoxical activation and activity against BRAF or RAS mutant tumor cells” (J Med Chem, 2015).
The source made the active and inactive calls. No cut-off for these calls is given here.

What was measured:
[1] = target: RAF proto-oncogene serine/threonine-protein kinase (Homo sapiens, UniProt P04049); experiment: Inhibition of wild type CRAF (unknown origin) assessed as ADP formation measured for 5 hrs by pyruvate kinase/lactate dehydrogenase coupled assay in presence of ATP, MEK1, PEP, NADH
[2] = target: T1, Serine/threonine-protein kinase B-raf (Homo sapiens, UniProt P15056, V600E); experiment: Inhibition of BRAF V600E mutant in human A375 cells assessed as inhibition of ERK phosphorylation measured after 72 hrs by ELISA assay; type: cell-based, A-375
[3] = Clearance in iv dosed rat administered as suspension; type: ADME, organism-based; conditions: in vivo
[4] = target: Serine/threonine-protein kinase B-raf (Homo sapiens, UniProt P15056); experiment: Inhibition of wild type BRAF (unknown origin) assessed as ADP formation measured for 5 hrs by pyruvate kinase/lactate dehydrogenase coupled assay in presence of ATP, MEK1, NADH
HCT-116 [5] = experiment: cells; conditions: Homo sapiens, HCT-116, 67 h
A-375 [6] = experiment: cells; conditions: Homo sapiens, A-375, 72 h
GTPase KRas = GTPase KRas (Homo sapiens, UniProt P01116, G13D); experiment: Inhibition of KRAS G13D mutant in human HCT116 cells assessed as inhibition of ERK phosphorylation by ELISA; type: cell-based, HCT-116
Method in brief: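 HCT116 cells (KRAS G13D, BRAF WT; RAF signalling via CRAF) were treated with compound, and the change in cellular phospho-ERK was measured. IC50 was taken as the concentration inhibiting phospho-ERK.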

[7] = target: Dual specificity mitogen-activated protein kinase kinase; MEK1/2 (Homo sapiens, UniProt P36507+Q02750); experiment: Inhibition of MEK (unknown origin)
[8] = target: T1, Serine/threonine-protein kinase B-raf; experiment: Inhibition of recombinant BRAF V600E mutant (unknown origin) assessed as ADP formation measured for 5 hrs by pyruvate kinase/lactate dehydrogenase coupled assay in presence of ATP, MEK1, NADH
[9] = target: Vascular endothelial growth factor receptor 2 (Homo sapiens, UniProt P35968); experiment: Inhibition of KDR (unknown origin)
[10] = Oral bioavailability in rat administered as suspension; type: ADME, organism-based; conditions: in vivo
Mus musculus [11] = experiment: Toxicity in athymic nu/nu mouse xenografted with human A375 cells expressing BRAF V600E mutant assessed as body weight loss at 20 to 30 mg/kg, po bid administered for 15 days; type: organism-based, A-375; conditions: in vivo, 360 h
Method in brief: (§1)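 Nude mice bearing A375 (BRAF V600E) or HCT116 (KRAS mutant) xenografts given oral b.i.d. doses, 20 and 30 mg/kg (A375) or 40 mg/kg (HCT116), for 15 days; body weight monitored.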

A-375 [12] = experiment: Antitumor activity against human A375 cells expressing BRAF V600E mutant xenografted in athymic nu/nu mouse assessed as tumor regression at 20 to 30 mg/kg, po bid administered for 15 days; type: functional, organism-based
Method in brief: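 Mice bearing A375 (BRAF V600E) or HCT116 (KRAS mutant) xenografts were dosed orally b.i.d. for 15 days. Doses were 20 and 30 mg/kg for A375 and 40 mg/kg for HCT116. Tumor volume and body weight were monitored.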

Mus musculus [13] = experiment: Toxicity in athymic nu/nu mouse xenografted with human HCT116 cells expressing KRAS mutant assessed as body weight loss at 40 mg/kg, po bid administered for 15 days; type: organism-based, HCT-116; conditions: in vivo, 360 h; method in brief: as §1
[14] = Paradoxical activation of RAS/RAF/MEK signaling pathway in human HCT116 cells expressing wild type BRAF assessed as ERK phosphorylation at <100 nM; type: cell-based; conditions: HCT-116
Mus musculus [15] = experiment: In vivo inhibition of BRAF V600E mutant in human A375 cells xenografted in po dosed athymic nu/nu mouse assessed as inhibition of ERK phosphorylation by ELISA; type: functional
Mus musculus [16] = experiment: In vivo inhibition of BRAF V600E mutant in human A375 cells xenografted in po dosed athymic nu/nu mouse assessed as plasma concentration required to inhibit ERK phosphorylation by 50%; type: functional, A-375
[17] = Paradoxical activation of RAS/RAF/MEK signaling pathway in human HCT116 cells expressing wild type BRAF assessed as ERK phosphorylation at >100 nM; type: cell-based; conditions: HCT-116
HCT-116 [18] = experiment: Antitumor activity against human HCT116 cells expressing KRAS mutant xenografted in athymic nu/nu mouse at 40 mg/kg, po bid administered for 15 days
Mus musculus [19] = experiment: In vivo inhibition of BRAF V600E mutant in human A375 cells xenografted in po dosed athymic nu/nu mouse assessed as plasma concentration required to inhibit ERK phosphorylation by 80%; type: functional, A-375
Mus musculus [20] = experiment: In vivo inhibition of BRAF V600E mutant in human A375 cells xenografted in po dosed athymic nu/nu mouse assessed as inhibition of MEK phosphorylation by ELISA; type: functional, organism-based; conditions: A-375
[21] = target: Serine/threonine-protein kinase A-Raf (Homo sapiens, UniProt P10398); experiment: Competitive binding affinity to ARAF in human A375 cells after 15 mins in presence of ATP analogue; type: cell-based, A-375
Chain of Serine/threonine-protein kinase A-Raf (P10398 whole entry): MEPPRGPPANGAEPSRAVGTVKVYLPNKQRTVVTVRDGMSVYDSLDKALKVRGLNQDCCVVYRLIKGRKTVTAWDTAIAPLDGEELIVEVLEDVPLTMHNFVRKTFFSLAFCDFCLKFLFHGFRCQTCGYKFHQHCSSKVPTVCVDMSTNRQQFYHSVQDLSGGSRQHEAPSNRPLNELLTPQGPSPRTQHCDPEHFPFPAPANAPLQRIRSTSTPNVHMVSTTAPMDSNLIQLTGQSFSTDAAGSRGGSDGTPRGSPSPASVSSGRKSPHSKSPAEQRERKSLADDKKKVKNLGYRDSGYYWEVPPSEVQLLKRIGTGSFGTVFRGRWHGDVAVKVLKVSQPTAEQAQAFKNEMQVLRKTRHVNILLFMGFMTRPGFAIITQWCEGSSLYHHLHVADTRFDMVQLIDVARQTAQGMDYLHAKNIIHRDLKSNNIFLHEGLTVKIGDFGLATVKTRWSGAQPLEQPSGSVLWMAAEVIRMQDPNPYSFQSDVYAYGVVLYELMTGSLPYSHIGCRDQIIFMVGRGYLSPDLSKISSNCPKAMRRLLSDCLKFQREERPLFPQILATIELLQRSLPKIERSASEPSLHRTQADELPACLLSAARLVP

Chain of Vascular endothelial growth factor receptor 2 (P35968 whole entry): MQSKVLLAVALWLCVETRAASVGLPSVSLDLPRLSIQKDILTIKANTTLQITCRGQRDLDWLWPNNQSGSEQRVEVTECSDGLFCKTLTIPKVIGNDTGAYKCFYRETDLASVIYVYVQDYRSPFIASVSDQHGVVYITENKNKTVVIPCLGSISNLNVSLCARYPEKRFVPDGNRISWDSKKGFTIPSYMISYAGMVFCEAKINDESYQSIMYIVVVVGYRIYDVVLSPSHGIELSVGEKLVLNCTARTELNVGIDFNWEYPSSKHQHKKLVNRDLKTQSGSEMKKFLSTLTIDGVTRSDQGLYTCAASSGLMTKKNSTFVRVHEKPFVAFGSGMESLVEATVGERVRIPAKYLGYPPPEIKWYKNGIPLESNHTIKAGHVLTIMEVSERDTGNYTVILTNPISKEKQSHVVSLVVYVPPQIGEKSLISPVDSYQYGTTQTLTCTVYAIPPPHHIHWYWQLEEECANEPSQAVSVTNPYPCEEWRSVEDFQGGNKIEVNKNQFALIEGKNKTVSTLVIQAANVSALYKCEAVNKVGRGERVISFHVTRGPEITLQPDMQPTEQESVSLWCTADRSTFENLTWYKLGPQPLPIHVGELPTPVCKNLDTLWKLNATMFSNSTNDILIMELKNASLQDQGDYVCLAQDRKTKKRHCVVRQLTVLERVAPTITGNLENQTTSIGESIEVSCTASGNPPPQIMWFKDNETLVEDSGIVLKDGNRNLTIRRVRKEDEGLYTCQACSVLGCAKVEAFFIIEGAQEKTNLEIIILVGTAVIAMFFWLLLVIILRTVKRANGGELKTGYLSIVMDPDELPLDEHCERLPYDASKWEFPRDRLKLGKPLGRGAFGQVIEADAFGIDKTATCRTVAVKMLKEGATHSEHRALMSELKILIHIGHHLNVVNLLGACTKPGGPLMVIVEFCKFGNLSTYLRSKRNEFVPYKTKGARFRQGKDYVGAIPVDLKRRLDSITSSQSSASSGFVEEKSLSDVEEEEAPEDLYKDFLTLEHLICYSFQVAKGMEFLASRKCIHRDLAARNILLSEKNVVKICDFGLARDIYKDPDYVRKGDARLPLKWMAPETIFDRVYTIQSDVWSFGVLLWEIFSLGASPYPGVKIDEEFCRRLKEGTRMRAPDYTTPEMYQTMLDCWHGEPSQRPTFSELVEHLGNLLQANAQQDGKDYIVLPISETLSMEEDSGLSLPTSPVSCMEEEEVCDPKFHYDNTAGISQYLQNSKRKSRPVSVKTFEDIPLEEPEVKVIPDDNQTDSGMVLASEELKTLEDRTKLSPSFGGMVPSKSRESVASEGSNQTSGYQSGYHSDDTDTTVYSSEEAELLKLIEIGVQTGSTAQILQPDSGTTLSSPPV
T1 sequence (P15056 2-766 V600E limits assumed): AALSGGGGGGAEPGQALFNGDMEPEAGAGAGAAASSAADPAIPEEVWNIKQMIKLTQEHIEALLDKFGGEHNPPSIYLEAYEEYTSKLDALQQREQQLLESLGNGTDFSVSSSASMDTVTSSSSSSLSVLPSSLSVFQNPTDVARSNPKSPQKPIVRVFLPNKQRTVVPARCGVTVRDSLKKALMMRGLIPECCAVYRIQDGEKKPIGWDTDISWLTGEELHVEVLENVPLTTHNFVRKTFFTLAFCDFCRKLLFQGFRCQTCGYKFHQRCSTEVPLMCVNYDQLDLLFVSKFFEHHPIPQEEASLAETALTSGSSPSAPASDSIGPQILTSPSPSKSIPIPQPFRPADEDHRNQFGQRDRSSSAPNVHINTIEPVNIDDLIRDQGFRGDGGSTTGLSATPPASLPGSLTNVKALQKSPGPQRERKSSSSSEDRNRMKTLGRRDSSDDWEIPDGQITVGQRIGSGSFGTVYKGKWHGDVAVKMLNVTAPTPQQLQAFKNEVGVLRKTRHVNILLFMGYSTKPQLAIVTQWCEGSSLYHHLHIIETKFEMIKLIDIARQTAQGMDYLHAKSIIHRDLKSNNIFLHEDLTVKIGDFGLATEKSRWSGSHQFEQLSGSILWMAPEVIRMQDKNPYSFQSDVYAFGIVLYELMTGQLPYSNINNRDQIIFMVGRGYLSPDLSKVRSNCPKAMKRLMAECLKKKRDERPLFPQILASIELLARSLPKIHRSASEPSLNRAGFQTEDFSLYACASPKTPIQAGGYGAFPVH
Chain of Serine/threonine-protein kinase B-raf (Homo sapiens, UniProt P15056) (P15056 whole entry): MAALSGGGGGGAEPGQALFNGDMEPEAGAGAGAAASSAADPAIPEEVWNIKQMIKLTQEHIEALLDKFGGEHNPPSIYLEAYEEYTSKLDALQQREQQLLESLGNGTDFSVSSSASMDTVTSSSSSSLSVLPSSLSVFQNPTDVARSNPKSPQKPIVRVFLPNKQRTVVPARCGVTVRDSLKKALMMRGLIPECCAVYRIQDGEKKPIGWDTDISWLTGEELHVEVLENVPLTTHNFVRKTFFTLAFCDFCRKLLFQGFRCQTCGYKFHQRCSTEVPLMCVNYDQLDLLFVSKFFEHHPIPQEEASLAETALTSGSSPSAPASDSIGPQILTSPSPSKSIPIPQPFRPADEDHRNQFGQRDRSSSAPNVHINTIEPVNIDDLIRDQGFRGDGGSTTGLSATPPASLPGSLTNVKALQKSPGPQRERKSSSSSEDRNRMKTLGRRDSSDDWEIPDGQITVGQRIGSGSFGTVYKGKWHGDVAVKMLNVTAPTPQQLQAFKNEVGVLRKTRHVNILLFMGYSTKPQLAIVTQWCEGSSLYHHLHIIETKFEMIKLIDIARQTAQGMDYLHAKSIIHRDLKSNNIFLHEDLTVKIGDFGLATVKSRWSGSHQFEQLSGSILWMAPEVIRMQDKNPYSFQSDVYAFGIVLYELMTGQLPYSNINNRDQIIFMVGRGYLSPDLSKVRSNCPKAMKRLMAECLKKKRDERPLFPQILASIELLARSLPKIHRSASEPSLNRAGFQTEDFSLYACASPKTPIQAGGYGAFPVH
Chain of GTPase KRas (P01116 whole entry G13D): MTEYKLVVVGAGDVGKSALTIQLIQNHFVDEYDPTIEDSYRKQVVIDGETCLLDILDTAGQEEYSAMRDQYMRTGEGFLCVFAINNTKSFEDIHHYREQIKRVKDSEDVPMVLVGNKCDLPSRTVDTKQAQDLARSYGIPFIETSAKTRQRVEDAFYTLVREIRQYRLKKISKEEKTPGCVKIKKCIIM
Chain of RAF proto-oncogene serine/threonine-protein kinase (P04049 whole entry): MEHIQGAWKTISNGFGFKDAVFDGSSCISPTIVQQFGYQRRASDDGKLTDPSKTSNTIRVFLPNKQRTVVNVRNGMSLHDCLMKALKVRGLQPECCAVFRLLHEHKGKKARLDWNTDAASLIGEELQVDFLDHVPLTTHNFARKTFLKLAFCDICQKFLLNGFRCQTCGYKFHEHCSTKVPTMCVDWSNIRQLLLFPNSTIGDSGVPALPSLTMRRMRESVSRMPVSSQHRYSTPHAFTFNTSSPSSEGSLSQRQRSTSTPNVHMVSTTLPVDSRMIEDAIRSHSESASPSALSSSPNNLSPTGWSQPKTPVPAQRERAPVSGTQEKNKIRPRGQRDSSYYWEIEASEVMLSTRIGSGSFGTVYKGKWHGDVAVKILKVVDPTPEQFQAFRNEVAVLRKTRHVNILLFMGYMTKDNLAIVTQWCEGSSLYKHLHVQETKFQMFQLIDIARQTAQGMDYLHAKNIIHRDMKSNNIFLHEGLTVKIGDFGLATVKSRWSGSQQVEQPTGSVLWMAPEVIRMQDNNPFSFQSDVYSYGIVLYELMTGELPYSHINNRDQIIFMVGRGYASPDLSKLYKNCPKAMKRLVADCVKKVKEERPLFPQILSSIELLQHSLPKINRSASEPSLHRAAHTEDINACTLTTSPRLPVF

In the case of `CNc1cc2nc(C)c(-c3cc(NC(=O)NCCC(C)(C)C)c(F)cc3C)cc2cn1`, the IC50 [1] is reported as 5.6 nM, the IC50 [2] is reported as 47 nM and the clearance [3] is reported as 3.36 mL/min/kg. It also gave an IC50 [4] of 28 nM, an IC50 (HCT-116 [5]) of 320 nM and an IC50 (A-375 [6]) of 11 nM. The IC50 (GTPase KRas) was 120 nM, the IC50 [7] was 5900 nM and the IC50 [8] was 18 nM. The IC50 [9] was 170 nM and the bioavailability [10] was 30%.
For `CNc1cc2nc(C)c(-c3cc(NC(=O)NCCC(C)(C)C)ccc3C)cc2cn1`, the IC50 [1] was 6.7 nM, the IC50 [2] was 140 nM and the IC50 [4] was 27 nM. The IC50 (HCT-116 [5]) was 510 nM, the IC50 (A-375 [6]) was 35 nM and the IC50 (GTPase KRas) was 270 nM. The IC50 [7] was > 20000 nM and the IC50 [8] was 4.3 nM.
For `CNc1cc2nc(C)c(-c3cc(NC(=O)NC[C@@H](O)C(C)(C)C)c(F)cc3C)cc2cn1`, the IC50 [1] was 7.2 nM, the Activity (Mus musculus [11]) was “Non-toxic” and the IC50 [2] was 22 nM. The Activity (A-375 [12]) was “Active”, the Activity (Mus musculus [13]) was “Non-toxic” and the Activity [14] was “Active”. The IC50 [4] was 39 nM, the IC50 (HCT-116 [5]) was 174 nM and the IC50 (A-375 [6]) was 10 nM. For the same compound, the inhibition (Mus musculus [15]; A-375) was “Dose-dependent effect”, the ED50 (Mus musculus [15]; A-375, po) was 1.7 mg/kg and the ED80 (Mus musculus [15]; A-375, po) was 5.7 mg/kg. It also gave an IC50 (GTPase KRas) of 160 nM, an IC50 [7] of 15000 nM and an IC50 [8] of 7.7 nM. For the same compound, the Activity (Mus musculus [16]) was 3.1 µM, the Activity [17] was “inactive” and the IC50 [9] was 750 nM. For the same compound, the Activity (HCT-116 [18]) was “Active”, the INH (Mus musculus [19]) was 7661 ng/mL and the inhibition (Mus musculus [20]) was “Dose-dependent effect”.
`CNc1cc2nc(C)c(-c3ccc(F)c(NC(=O)NCCC(C)(C)C)c3)cc2cn1` gave an IC50 [1] of 1.6 nM, an IC50 [2] of 82 nM and an IC50 [4] of 8.4 nM. For the same compound, the IC50 (HCT-116 [5]) was 160 nM, the IC50 (A-375 [6]) was 40 nM and the IC50 (GTPase KRas) was 46 nM. For the same compound, the IC50 [7] was > 20000 nM, the IC50 [8] was 3 nM and the IC50 [9] was 33 nM.
`CC(C)(C)c1nc(-c2cccc(NS(=O)(=O)c3c(F)cccc3F)c2F)c(-c2ccnc(N)n2)s1` [DABRAFENIB] gave an IC50 (GTPase KRas) of 5880 nM and an IC50 [21] of 26 nM.
In the case of `Cc1cc(F)c(NC(=O)NCCC(C)(C)C)cc1-c1cc2cnc(N)nc2nc1C`, the IC50 (HCT-116 [5]) is reported as 190 nM, the IC50 (A-375 [6]) is reported as 33 nM and the IC50 [8] is reported as 7.9 nM. For the same compound, the IC50 [9] was 540 nM.
